This passage reports IC50 results from BindingDB's records for doi:10.1016/j.bmcl.2009.10.078 (Niddk, 2009).

In the test the target is T1, Protein Tat (Human immunodeficiency virus type 1 group M subtype B (isolate HXB2), UniProt P04608).
T1 sequence (P04608 whole entry): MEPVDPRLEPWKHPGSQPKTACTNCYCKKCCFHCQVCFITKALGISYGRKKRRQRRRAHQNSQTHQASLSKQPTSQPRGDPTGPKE
Nature of the test: Inhibition of HIV1 TAT transfected to human HeLa cells assessed as decrease in luminescence after 48 hrs by duel luciferase reporter gene assay. In a few lines:
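HeLa cells stably carrying HIV-1 Tat and firefly luciferase on one bicistronic mRNA plus an HIV-1 LTR-renilla luciferase reporter. IC50 taken from dose-dependent fall in renilla luminescence (Tat-TAR function); firefly signal monitors Tat expression/cytotoxicity.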
For orientation: Reporter assays use an easily measured gene product as a stand-in for the process of interest.
Regarding `NCCCC[C@@H](CN[C@H](CN[C@H](CN[C@H](CNCCC(N)=O)Cc1ccc(O)cc1)Cc1ccc(O)cc1)Cc1ccc(O)cc1)NC[C@H](Cc1ccc(O)cc1)NC[C@@H](N)Cc1ccc(O)cc1`, the IC50 (commonly the concentration needed to halve the response being measured) came to 12 µM. Then `C[C@@H](CN[C@H](CN[C@H](CN[C@H](CNCCC(N)=O)Cc1ccc(O)cc1)Cc1ccc(O)cc1)Cc1ccc(O)cc1)NC[C@H](Cc1ccc(O)cc1)NC[C@H](Cc1ccc(O)cc1)NC[C@H](Cc1ccc(O)cc1)NC[C@@H](N)Cc1ccc(O)cc1`, with 0.9 µM; and `NCCCC[C@@H](CN[C@H](CNCCC(N)=O)Cc1ccc(O)cc1)NC[C@H](Cc1ccc(O)cc1)NC[C@H](CCCCN)NC[C@H](Cc1ccc(O)cc1)NC[C@@H](N)Cc1ccc(O)cc1`, with 35 µM. Then `NC(=O)CCNC[C@H](Cc1ccc(O)cc1)NC[C@H](Cc1ccc(O)cc1)NC[C@H](Cc1ccc(O)cc1)NC[C@H](Cc1ccc(O)cc1)NC[C@@H](N)Cc1ccc(O)cc1`, with 30 µM; and `C[C@@H](CN[C@H](CN[C@H](CN[C@H](CNCCC(N)=O)Cc1ccc(O)cc1)Cc1ccc(O)cc1)Cc1ccc(O)cc1)NC[C@H](Cc1ccc(O)cc1)NC[C@@H](N)Cc1ccc(O)cc1`, with 6 µM.

Take `NC(=O)CCNC[C@H](Cc1ccc(O)cc1)NC[C@H](Cc1ccc(O)cc1)NC[C@@H](N)Cc1ccc(O)cc1`: the IC50 is 19 µM. The figure for `NCCCC[C@@H](CN[C@H](CNCCC(N)=O)Cc1ccc(O)cc1)NC[C@H](Cc1ccc(O)cc1)NC[C@H](CCCCN)NC[C@H](Cc1c[nH]c2ccccc12)NC[C@@H](N)Cc1ccc(O)cc1` is 10 µM.
